# Measurements from paper PMC4763880 (Molecular Biosystems, 2016).
# Square brackets hold non-standard residues; d marks the D form. Ends that are not written are not given here. * marks the point of attachment. MethylRed = CN(C)c1ccc(/N=N/c2ccccc2C(=O)*)cc1; Dnp = O=[N+]([O-])c1ccc(*)c([N+](=O)[O-])c1; AFC = O=c1cc(C(F)(F)F)c2ccc(N*)cc2o1; Mca = COc1ccc2c(CC(=O)*)cc(=O)oc2c1; Ahx = NCCCCCC(=O)O
# T1: recombinant human caspase-7 (Homo sapiens, UniProt P55210)
# T1 sequence (P55210 24-198 limits assumed): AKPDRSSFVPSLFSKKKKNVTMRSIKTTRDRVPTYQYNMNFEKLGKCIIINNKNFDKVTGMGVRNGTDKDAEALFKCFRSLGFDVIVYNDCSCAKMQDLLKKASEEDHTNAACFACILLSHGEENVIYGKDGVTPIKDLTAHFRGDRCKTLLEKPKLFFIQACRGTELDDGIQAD
# T1 sequence (P55210 207-303 limits assumed): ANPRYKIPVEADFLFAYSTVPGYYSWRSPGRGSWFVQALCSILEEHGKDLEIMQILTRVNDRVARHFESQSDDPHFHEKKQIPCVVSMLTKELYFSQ
# T2: human recombinant caspase-7 (human) (UniProt P55210)
# T2 sequence: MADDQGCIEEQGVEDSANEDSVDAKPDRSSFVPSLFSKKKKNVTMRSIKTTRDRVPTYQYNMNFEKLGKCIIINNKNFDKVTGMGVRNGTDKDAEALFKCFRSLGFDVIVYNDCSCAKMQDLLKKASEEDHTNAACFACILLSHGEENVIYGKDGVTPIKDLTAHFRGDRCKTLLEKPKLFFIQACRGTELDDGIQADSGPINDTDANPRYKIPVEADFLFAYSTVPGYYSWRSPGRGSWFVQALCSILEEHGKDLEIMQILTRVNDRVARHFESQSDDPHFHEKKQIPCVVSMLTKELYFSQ
# T3: human recombinant caspase-3 (human) (UniProt P42574)
# T3 sequence: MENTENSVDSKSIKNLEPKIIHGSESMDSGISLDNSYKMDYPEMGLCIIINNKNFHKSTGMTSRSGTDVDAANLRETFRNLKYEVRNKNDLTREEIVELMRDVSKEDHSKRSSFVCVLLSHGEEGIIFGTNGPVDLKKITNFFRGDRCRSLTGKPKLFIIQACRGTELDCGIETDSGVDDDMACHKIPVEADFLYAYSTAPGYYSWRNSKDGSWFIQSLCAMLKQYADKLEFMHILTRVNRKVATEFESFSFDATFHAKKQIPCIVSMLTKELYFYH
# Key:
# caspase-3 = test: Screen of time-dependent fluorescence activation with caspase-3; assay type: biochemical, human; conditions: caspase-3 15 nM; for Activation with caspase-3 in preliminary screen (in words): substrate 2.5, 5 and 10 μM, 0-40 min, n = 3 (Fig. S1)
# [1] = target: T1, recombinant human caspase-7; test: Kinetic assay; assay type: biochemical; conditions: caspase-7 15 nM; pH 7.5 caspase buffer; n = 3
# Procedure, shortened: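 Human recombinant enzyme was incubated with internally quenched FRET substrates, FAM-Ahx-Asp-Glu-X2-Asp-X1′-(Ahx)-Lys(MR)-NH2. X2 was Val or Pro; X1′ was Gly, Ala, Ser or absent. The donor was 5(6)-carboxyfluorescein (Ex/Em 492/517 nm) and the quencher methyl red. Cleavage between Asp and X1′ relieves quenching. KM and kcat were determined for each substrate, and catalytic efficiency taken as kcat/KM.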
# [2] = target: T2, human recombinant caspase-7 (human)
# [3] = target: T3, human recombinant caspase-3 (human)
Molecule,Caspase-7 k cat/K M (catalytic efficiency) [1],also measured
"Substrate 3: FRET substrate of the template; X2 Pro, X1′ Ser, no spacer ({5(6)‑carboxyfluorescein-Ahx}-DEPDSK(MethylRed)-NH2)",,Activation with caspase-3 in preliminary screen (in words) (caspase-3): reduced activation
"Substrate 6: FRET substrate of the template; X2 Pro, X1′ Gly, spacer Ahx ({5(6)‑carboxyfluorescein-Ahx}-DEPDG[Ahx]K(MethylRed)-NH2)",8.4 μM^–1 min^–1,
"Substrate 7: FRET substrate of the template; X2 Val, X1′ Gly, spacer Ahx ({5(6)‑carboxyfluorescein-Ahx}-DEVDG[Ahx]K(MethylRed)-NH2)",3.9 μM^–1 min^–1,
Ac-Asp-Glu-Val-Asp-AFC [reference compound],1.1 μM^–1 min^–1,
"Substrate 9: FRET substrate of the template; X2 Val, X1′ Ala, spacer Ahx ({5(6)‑carboxyfluorescein-Ahx}-DEVDA[Ahx]K(MethylRed)-NH2)",3.2 μM^–1 min^–1,"Fold higher increase in fluorescence than Ac-Asp-Glu-Val-Asp-AFC (AFC) (caspase-3; all substrates at 20 μM, n = 3 (Fig. S2)): 3 fold"
"Substrate 11: FRET substrate of the template; X2 Val, X1′ Ser, spacer Ahx ({5(6)‑carboxyfluorescein-Ahx}-DEVDS[Ahx]K(MethylRed)-NH2)",2.4 μM^–1 min^–1,
"Substrate 1: FRET substrate FAM-Ahx-Asp-Glu-X2-Asp-X1′-spacer-Lys(MR)-NH2; X2 Val, X1′ Gly, no spacer ({5(6)‑carboxyfluorescein-Ahx}-DEVDGK(MethylRed)-NH2)",8.6 μM^–1 min^–1,
"Substrate 10: FRET substrate of the template; X2 Pro, X1′ Ser, spacer Ahx ({5(6)‑carboxyfluorescein-Ahx}-DEPDS[Ahx]K(MethylRed)-NH2)",0.5 μM^–1 min^–1,Activation with caspase-3 in preliminary screen (in words) (caspase-3): activity was restored
"Substrate 2: FRET substrate of the template; X2 Pro, X1′ Ala, no spacer ({5(6)‑carboxyfluorescein-Ahx}-DEPDAK(MethylRed)-NH2)",,Activation with caspase-3 in preliminary screen (in words) (caspase-3): reduced activation
"Substrate 4: FRET substrate of the template; X2 Val, no X1′, spacer Ahx ({5(6)‑carboxyfluorescein-Ahx}-DEVD[Ahx]K(MethylRed)-NH2)",3.4 μM^–1 min^–1,
"Substrate 5: FRET substrate of the template; X2 Pro, no X1′, spacer Ahx ({5(6)‑carboxyfluorescein-Ahx}-DEPD[Ahx]K(MethylRed)-NH2)",3.5 μM^–1 min^–1,
MCA-Asp-Glu-Val-Asp-Ala-Pro-Lys-DNP [reference compound],0.4 μM^–1 min^–1,
"Substrate 8: FRET substrate of the template; X2 Pro, X1′ Ala, spacer Ahx ({5(6)‑carboxyfluorescein-Ahx}-DEPDA[Ahx]K(MethylRed)-NH2)",0.14 μM^–1 min^–1,Activation with caspase-3 in preliminary screen (in words) (caspase-3): activity was restored
Mca-DEVDAPK(Dnp) [MCA-Asp-Glu-Val-Asp-Ala-Pro-Lys-DNP],,K M (μM) of cleavage of the fluorogenic substrate by caspase-7 [2]: 15.1 µM; K M (μM) of cleavage of the fluorogenic substrate by caspase-3 [3]: 13.5 µM
Ac-DEVD-{AFC} [Ac-Asp-Glu-Val-Asp-AFC],,K M (μM) of cleavage of the fluorogenic substrate by caspase-7 [2]: 10.8 µM; K M (μM) of cleavage of the fluorogenic substrate by caspase-3 [3]: 9.8 µM
